From ChEMBL document CHEMBL1124668, “Solid-phase synthesis of 16 potent (selective and nonselective) in vivo antagonists of oxytocin” (J Med Chem, 1989) come the findings set out here.

Assay [1] deals with Rattus norvegicus. Briefly: (§1) Antivasopressor activity in vivo in phenoxybenzamine pre-treated rats. Format: functional. Put shortly:
(§2)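 Rats pretreated with phenoxybenzamine, under urethane anesthesia; antagonist given iv; agonist USP Posterior Pituitary Reference Standard; read-out is pressor response. Effective dose (nmol/kg) is the dose that cuts the response to 2X units of agonist to that of 1X unit, interpolated semilogarithmically from bracketing doses. pA2 assumes a 67 mL/kg distribution volume. SEM is given where there are ≥4 independent estimates.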

The subject of assay [2] is Rattus norvegicus. Kind of assay: Antidiuretic activity in rats as intravenous dose required for reduction of 2x agonist response to equal 1x effect in estrogen pretreated rats. Format: functional, Urine.
The subject of assay [3] is Rattus norvegicus. Kind of assay: In vivo inhibition of estrogen induced changes in interuterine pressure in rats. Format: functional. Put shortly: (§3)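 Rats pretreated with estrogen, under urethane anesthesia; antagonist given iv; read-out is change in integrated intrauterine pressure; agonist synthetic oxytocin. Effective dose (nmol/kg) is the dose that cuts the response to 2X units of agonist to the response to 1X unit, interpolated on a semilog scale from doses above and below it. pA2 is derived assuming a 67 mL/kg distribution volume.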

Assay [4] has as its system Rattus norvegicus. Briefly: Antidiuretic activity in rats as intravenous dose required for reduction of 2x agonist response to equal 1x effect in hydrated rats under ethanol anesthesia; Weak partial agonist/antagonist.
The subject of assay [5] is Rattus norvegicus. Kind of assay: Antioxytocic potencies (change in interuterine pressure) in vivo in estrogen pre-treated rats. Format: functional, organism-based. The settings on record: read-out: pA2 (converted). In short, it runs like this: as §3
For assay [6], the species on record is Rattus norvegicus. Briefly: Antioxytoxic activity in vitro in isolated uteri from estrogen pretreated rats suspended in Mg supplemented Dyke-Hastings solution. Format: functional. Conditions: read-out: pA2 (converted). In short, it runs like this: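 Isolated rat uterus in bath medium with Mg2+; agonist USP Posterior Pituitary Reference Standard. pA2 is the −log of the effective molar antagonist concentration that reduces the response to a dose of agonist to the response to half that dose. It is interpolated semilogarithmically from concentrations above and below it. SEM is given where there are ≥4 independent estimates.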

Assay [7] deals with Rattus norvegicus. The assay is described as §1. Format: functional, organism-based. Conditions: read-out: pA2 (converted). In short, it runs like this:
as §2

For assay [8], the species on record is Rattus norvegicus. Kind of assay: Antioxytoxic activity in vitro in isolated uteri from estrogen pretreated rats suspended in Mg-free Dyke-Hastings solution. The settings on record: read-out: pA2 (converted).
Assay [9] relates to Rattus norvegicus. Kind of assay: Antiantidiuretic activity in vivo in hydrated rats under ethanol anaesthesia. Format: functional, organism-based. Conditions: Urine, read-out: pA2 (converted). In short, it runs like this: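 Hydrated rats under ethanol anaesthesia; antagonist given iv against the USP Posterior Pituitary Reference Standard as agonist. Effective dose (nmol/kg) is the dose that cuts the response to 2x units of agonist to equal the response to 1x unit. It is estimated by interpolation on a semilog scale between doses above and below it. pA2 assumes a volume of distribution of 67 mL/kg. Where SEM is given, n ≥4 estimates.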

For assay [10], the species on record is Rattus norvegicus. Briefly: Antidiuretic activity in rat. Format: functional, Urine.

Starred links: 1 amine or outer side, 2 acyl side, 3 side chain; linkers in the order of their positions; H or OH if unused. Positions of bridges follow the written chain, without caps; N, C: chain ends. Non-standard residues stand in square brackets, D forms with d. Residues, ends and D or L forms follow the SMILES beside them. X1 = O=C(CC1(S[*:2])CCCCC1)[*:1]; Orn = NCCC[C@H](N)C(=O)O

Regarding `CC[C@H](C)[C@@H]1NC(=O)[C@@H](Cc2ccccc2)NC(=O)CC2(CCCCC2)SSC[C@@H](C(=O)N2CCC[C@H]2C(=O)N[C@@H](CCCN=C(N)N)C(=O)NCC(N)=O)NC(=O)[C@H](CC(N)=O)NC(=O)[C@H](C(C)C)NC1=O`, the results for the ED in assay [1], in assay [2] and in assay [3] were 17 nM/kg, 45 nM/kg and 2.5 nM/kg, respectively.
As for `CC[C@H](C)[C@@H]1NC(=O)[C@@H](Cc2ccc(OC)cc2)NC(=O)CC2(CCCCC2)SSC[C@@H](C(=O)N2CCC[C@H]2C(=O)N[C@@H](CCCN=C(N)N)C(=O)NCC(N)=O)NC(=O)[C@H](CC(N)=O)NC(=O)[C@H](C(C)C)NC1=O`, the ED in assay [1] is 1.1 nM/kg; in assay [2], 9.4 nM/kg; in assay [3], 2.4 nM/kg.
Consider `CCOc1ccc(C[C@H]2NC(=O)CC3(CCCCC3)SSC[C@@H](C(=O)N3CCC[C@H]3C(=O)N[C@@H](CCCNC(N)=O)C(=O)NCC(N)=O)NC(=O)[C@H](CC(N)=O)NC(=O)[C@H](C(C)C)NC(=O)[C@H](Cc3ccccc3)NC2=O)cc1`, for which the ED was 0.81 nM/kg in assay [1], 23 nM/kg in assay [2] and 1.8 nM/kg in [3].
As for `COc1ccc(C[C@H]2NC(=O)CC3(CCCCC3)SSC[C@@H](C(=O)N3CCC[C@H]3C(=O)N[C@@H](CCCN=C(N)N)C(=O)NCC(N)=O)NC(=O)[C@H](CC(N)=O)NC(=O)[C@H](CCC(N)=O)NC(=O)[C@H](Cc3ccccc3)NC2=O)cc1`, the ED in assay [1] amounted to 0.36 nM/kg; in assay [2] it was 7.3 nM/kg; in [3], 1.3 nM/kg.
With `COc1ccc(C[C@H]2NC(=O)CC3(CCCCC3)SSC[C@@H](C(=O)N3CCC[C@H]3C(=O)N[C@@H](CCCN=C(N)N)C(=O)NCC(N)=O)NC(=O)[C@H](CC(N)=O)NC(=O)[C@H](C(C)C)NC(=O)[C@H](Cc3ccccc3)NC2=O)cc1`, the figures for the ED in assay [1], in assay [2] and in [3] were 0.23 nM/kg, 1.2 nM/kg and 1.9 nM/kg, respectively.
`COc1ccc(C[C@H]2NC(=O)CC3(CCCCC3)SSC[C@@H](C(=O)N3CC=C[C@H]3C(=O)N[C@@H](CCCN=C(N)N)C(=O)NCC(N)=O)NC(=O)[C@H](CC(N)=O)NC(=O)[C@H](C(C)C)NC(=O)[C@H](Cc3ccccc3)NC2=O)cc1`: the ED in assay [1] is 0.55 nM/kg; in assay [2], 1.7 nM/kg; in assay [3], 1.17 nM/kg.
As to `COc1ccc(C[C@@H]2NC(=O)CC3(CCCCC3)SSC[C@@H](C(=O)N3CCC[C@H]3C(=O)N[C@@H](CCCN=C(N)N)C(=O)NCC(N)=O)NC(=O)[C@H](CC(N)=O)NC(=O)[C@H](C(C)C)NC(=O)[C@H](Cc3ccccc3)NC2=O)cc1`, the figures for the ED in assay [1], in assay [2] and in [3] were 0.29 nM/kg, 3.1 nM/kg and 8 nM/kg, respectively.
As to `CC[C@H](C)[C@@H]1NC(=O)[C@H](Cc2ccc(OC)cc2)NC(=O)CC2(CCCCC2)SSC[C@@H](C(=O)N2CCC[C@H]2C(=O)N[C@@H](CCCN)C(=O)NCC(N)=O)NC(=O)[C@H](CC(N)=O)NC(=O)[C@H](CCC(N)=O)NC1=O` (Y(Me)IQNCP[Orn]G-NH2; linker N-5 via X1), the ED in assay [1] turned out to be 0.8 nM/kg; in assay [2], 0.01 nM/kg; in [3], 4.2 nM/kg.
On to `CC[C@H](C)[C@@H]1NC(=O)[C@H](Cc2ccc(OC)cc2)NC(=O)CC2(CCCCC2)SSC[C@@H](C(=O)N2CCC[C@H]2C(=O)N[C@@H](CCCN)C(N)=O)NC(=O)[C@H](CC(N)=O)NC(=O)[C@H]([C@@H](C)O)NC1=O` (Y(Me)ITNCP[Orn]-NH2; linker N-5 via X1), for which the figures for the ED in assay [1], in [4] and in assay [3] were 7.3 nM/kg, about 100 nM/kg and 1.7 nM/kg, respectively.
Turning to `CC[C@H](C)[C@@H]1NC(=O)[C@H](Cc2ccc(OC)cc2)NC(=O)CC2(CCCCC2)SSC[C@@H](C(=O)N2CCC[C@H]2C(=O)N[C@@H](CCCN)C(=O)O)NC(=O)[C@H](CC(N)=O)NC(=O)[C@H]([C@@H](C)O)NC1=O` (Y(Me)ITNCP[Orn]-OH; linker N-5 via X1), the Kb in [5] was 20.4 nM; in assay [6], 5.75 nM; in assay [7] it was 331 nM; in [8] it was 12.9 nM; in assay [9], about 5010 nM.
The like results for `CC[C@H](C)[C@@H]1NC(=O)[C@H](Cc2ccc(OC)cc2)NC(=O)CC2(CCCCC2)SSC[C@@H](C(=O)N2CCC[C@H]2C(=O)N[C@@H](CCCN)C(=O)NCC(N)=O)NC(=O)[C@H](CC(N)=O)NC(=O)[C@H]([C@@H](C)O)NC1=O` (Y(Me)ITNCP[Orn]G-NH2; linker N-5 via X1) were, in that order, 28.2 nM, 3.89 nM, 141 nM, 9.55 nM and about 5010 nM.
For `CCOc1ccc(C[C@H]2NC(=O)CC3(CCCCC3)SSC[C@@H](C(=O)N3CCC[C@H]3C(=O)N[C@@H](CCCCN)C(=O)NCC(N)=O)NC(=O)[C@H](CC(N)=O)NC(=O)[C@H](C(C)C)NC(=O)[C@H](Cc3ccccc3)NC2=O)cc1` ([dY](Et)FVNCPKG-NH2; linker N-5 via X1) [listing 1 of 2 here] the same measures were 26.9 nM, 10.5 nM, 6.92 nM, 13.5 nM and 19.1 nM.
Take `CCOc1ccc(C[C@H]2NC(=O)CC3(CCCCC3)SSC[C@@H](C(=O)N3CCC[C@H]3C(=O)N[C@@H](CCCCN)C(=O)NCC(N)=O)NC(=O)[C@H](CC(N)=O)NC(=O)[C@H](C(C)C)NC(=O)[C@H](Cc3ccccc3)NC2=O)cc1` ([dY](Et)FVNCPKG-NH2; linker N-5 via X1) [listing 2 of 2 here]: the ED in [1] came out at 0.48 nM/kg; in assay [2], 1.5 nM/kg; in assay [3], 1.9 nM/kg.
Turning to `CCOc1ccc(C[C@H]2NC(=O)CC3(CCCCC3)SSC[C@@H](C(=O)N3CCC[C@H]3C(=O)N[C@@H](CCCN=C(N)N)C(=O)NCC(N)=O)NC(=O)[C@H](CC(N)=O)NC(=O)[C@H](C(C)C)NC(=O)[C@H](Cc3ccccc3)NC2=O)cc1` ([dY](Et)FVNCPRG-NH2; linker N-5 via X1), the ED in [1] was determined as 0.45 nM/kg; in [2] it was 1.1 nM/kg; in assay [3], 2.6 nM/kg.
Take `CC[C@H](C)[C@@H]1NC(=O)C(Cc2ccc(OC)cc2)NC(=O)CC(C)(C)SSC[C@@H](C(=O)N2CCC[C@H]2C(=O)N[C@@H](CCCN=C(N)N)C(=O)NCC(N)=O)NC(=O)[C@H](CC(N)=O)NC(=O)[C@H](C(C)C)NC1=O` (stereo in doubt): the ED in assay [1] amounted to 0.23 nM/kg; in assay [3], 1.9 nM/kg. In addition, the Activity in assay [10] amounted to 1.6 mg.
`CC[C@H](C)[C@@H]1NC(=O)C(Cc2ccc(OC)cc2)NC(=O)CC(C)(C)SSC[C@@H](C(=O)N2CCC[C@H]2C(=O)N[C@@H](CCCN=C(N)N)C(=O)NCC(N)=O)NC(=O)[C@H](CC(N)=O)NC(=O)[C@H](CCC(N)=O)NC1=O` (stereo in doubt): the figures for the ED in assay [1] and in [3] were 0.25 nM/kg and 2.2 nM/kg, respectively. Also, the Activity in [10] is about 1.6 mg.
For `CC[C@H](C)[C@@H]1NC(=O)C(Cc2ccc(OC)cc2)NC(=O)CC2(CCCCC2)SSC[C@@H](C(=O)N2CCC[C@H]2C(=O)N[C@@H](CCCCN)C(=O)NCC(N)=O)NC(=O)[C@H](CC(N)=O)NC(=O)[C@H](CCC(N)=O)NC1=O` (stereo in doubt) the same measures were 1.5 nM/kg, 4.6 nM/kg and about 0.003 mg.
